Measured values as given in ChEMBL document CHEMBL5647697, “Akt inhibition synergizes with polycomb repressive complex 2 inhibition in the treatment of multiple myeloma” (2019).
Active and inactive are the calls of the source. No cut-off for these calls is given here.

Columns and labels:
NCI-H929 [1] = assay: Upregulation of FOXO3 […] expression in human NCI-H929 cells assessed as enhanced nuclear accumulation at 1 micromol/L after 24 hrs by immunofluorescence staining; assay type: functional, cell-based; conditions: dose 1.0 µmol/L
MM1.S [2] = assay: Synergistic activity against human MM.1S cells assessed as combination index […] compound addition at 0.125 uM incubated for 48 hrs by […]; assay type: functional
Summary of the method: (§1)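 Cells were exposed to the EZH2/EZH1 inhibitor (UNC1999 or GSK126) for 72 h in total, with the Akt inhibitor added for the last 48 h. Viability was read by MTS assay relative to untreated control cells, in triplicate. The combination index for each dose pair came from isobologram analysis.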

NCI-H929 [3] = assay: Upregulation of EZH1 protein expression in human NCI-H929 cells at 0.03 to 3 micromol/L after 48 hrs by Western blot analysis; assay type: functional, cell-based; conditions: dose 0.03-3 µmol/L
Summary of the method: (§2)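 MM.1S and H929 cells were treated with graded TAS-117 for 48 h. EZH1 was detected by immunoblot and quantified relative to the GAPDH loading control.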

MM1.S [4] = assay: Induction of apoptosis in human MM1.S cells assessed as early apoptotic cells preincubated in presence of 5 micromol/L UNC1999 for 48 hrs followed by compound addition at 2 micromol/L incubated for 12 hrs by annexin V/PI staining based flow cytometry (reference value: 8.03%); assay type: functional; conditions: dose 2 µmol/L, at 2 µM
OPM-2/BTZ [5] = assay: Cytotoxicity against human OPM-2/BTZ cells assessed as reduction in cell viability at 0.3125 to 10 micromol/L after 48 hrs by MTS assay; assay type: functional, cell-based; conditions: dose 0.3125-10 µmol/L
Summary of the method: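 Seven myeloma lines (MM.1S, H929, OPM2/BTZ among them) exposed to TAS-117 at increasing concentrations up to 10 μmol/L for 48 h. Viability read by MTS against an untreated control; mean ± SD of triplicates.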

OPM-2 [6] = assay: Synergistic activity against human OPM-2 cells assessed as combination index preincubated in presence of 1.25 uM GSK126 for 72 hrs followed by compound addition at 2.5 uM incubated for 48 hrs by MTT assay; assay type: functional
OPM-2/BTZ [7] = assay: Synergistic activity against human OPM-2/BTZ cells assessed as combination index preincubated in presence of 5 uM GSK126 for 72 hrs followed by compound addition at 2 uM incubated for 48 hrs by MTT assay; assay type: functional
MM1.S [8] = assay: Downregulation of phospho-Rb protein expression in human MM1.S cells incubated at 0.3 to 3 micromol/L for 48 hrs by Western blot analysis; assay type: functional, cell-based; conditions: dose 0.3-3 µmol/L
Summary of the method: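 MM.1S and H929 cells given TAS-117 at the indicated doses for 48 h. Protein levels assessed by immunoblot.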

MM1.S [9] = assay: Downregulation of E2F1 mRNA expression in human MM1.S cells incubated at 0.3 to 3 micromol/L for 24 hrs by qRT-PCR analysis; assay type: functional, cell-based; conditions: dose 0.3-3 µmol/L
Summary of the method: (§3)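 MM.1S and H929 cells given TAS-117 at the indicated doses for 24 h. mRNA measured by RT-qPCR, fold change after normalization to GAPDH; SD of triplicates; significance versus untreated control.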

OPM-2/BTZ [10] = assay: Downregulation of CDK2 protein expression in human OPM-2/BTZ cells incubated at 0.3 to 3 micromol/L for 48 hrs by Western blot analysis; assay type: functional, cell-based; conditions: dose 0.3-3 µmol/L
MM1.S [11] = assay: Upregulation of EZH1 protein expression in human MM1.S cells at 0.03 to 3 micromol/L after 48 hrs by Western blot analysis; assay type: functional, cell-based; conditions: dose 0.03-3 µmol/L; summary of the method: as §2
NCI-H929 [12] = assay: Synergistic activity against human NCI-H929 cells assessed as combination index […] at 0.5 uM incubated for 48 hrs by […]; assay type: functional; summary of the method: as §1
MM1.S [13] = assay: Upregulation of EZH1 mRNA expression in human MM1.S cells transduced with EZH1 at 0.3 micromol/L after 24 hrs by qRT-PCR analysis relative to control; assay type: functional, cell-based; conditions: dose 0.3 µmol/L
Summary of the method: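 MM.1S cells were transduced with lentiviral shRNA against EZH1 or luciferase (shLuc control). Cells were then given graded TAS-117 for 24 h. EZH1 mRNA was measured by qRT-PCR and normalized to GAPDH.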

MM1.S [14] = assay: Induction of apoptosis in human MM1.S cells assessed as live cells at 2 micromol/L incubated for 12 hrs by annexin V/PI staining based flow cytometry (reference value: 88.2%); assay type: functional; conditions: dose 2 µmol/L, at 2 µM
NCI-H929 [15] = assay: Induction of apoptosis in human NCI-H929 cells assessed as early apoptotic cells preincubated in presence of 5 micromol/L UNC1999 for 48 hrs followed by compound addition at 2 micromol/L incubated for 12 hrs by annexin V/PI staining based flow cytometry (reference value: 0.37%); assay type: functional; conditions: dose 2 µmol/L, at 2 µM
NCI-H929 [16] = assay: Induction of apoptosis in human NCI-H929 cells assessed as early apoptotic cells at 2 micromol/L incubated for 12 hrs by annexin V/PI staining based flow cytometry (reference value: 0.37%); assay type: functional; conditions: dose 2 µmol/L, at 2 µM
MM1.S [17] = assay: Downregulation of EZH2 mRNA expression in human MM1.S cells in presence of 5 micromol/L UNC1999 for 72 hrs followed by compound addition at 2 micromol/L incubated for 24 hrs by qRT-PCR analysis; conditions: dose 2.0 µmol/L
MM1.S [18] = assay: Upregulation of FOXO3 in human MM1.S cells assessed as enhanced nuclear accumulation at 0.5 micromol/L after 24 hrs by immunofluorescence staining; assay type: functional, cell-based; conditions: dose 0.5 µmol/L
Summary of the method: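 MM.1S and H929 cells were treated with or without 0.5 μmol/L TAS-117 for 24 h. Cells were immunostained with anti-FOXO3. Jurkat cells served as positive control and cells without primary antibody as negative control. Read-out was the average fluorescence intensity of the nuclear FOXO3 fraction versus untreated cells.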

OPM-2/BTZ [19] = assay: Downregulation of phospho-Rb protein expression in human OPM-2/BTZ cells incubated at 0.3 to 3 micromol/L for 48 hrs by Western blot analysis; assay type: functional, cell-based; conditions: dose 0.3-3 µmol/L
OPM-2 [20] = assay: Synergistic activity against human OPM-2 cells assessed as combination index preincubated in presence of 1.25 uM GSK126 for 72 hrs followed by compound addition at 5 uM incubated for 48 hrs by MTT assay; assay type: functional
NCI-H929 [21] = assay: Induction of apoptosis in human NCI-H929 cells assessed as late apoptotic cells preincubated in presence of 5 micromol/L UNC1999 for 48 hrs followed by compound addition at 2 micromol/L incubated for 12 hrs by annexin V/PI staining based flow cytometry (reference value: […]%); assay type: functional; conditions: dose 2 µmol/L
NCI-H929 [22] = assay: Downregulation of E2F2 mRNA expression in human NCI-H929 cells incubated at 0.3 to 3 micromol/L for 24 hrs by qRT-PCR analysis; assay type: functional, cell-based; conditions: dose 0.3-3 µmol/L; summary of the method: as §3
MM1.S [23] = assay: Downregulation of E2F2 mRNA expression in human MM1.S cells incubated at 0.3 to 3 micromol/L for 24 hrs by qRT-PCR analysis; assay type: functional, cell-based; conditions: dose 0.3-3 µmol/L; summary of the method: as §3
[24] = biological target: Serine/threonine-protein kinase AKT (Homo sapiens) (UniProt P31751+Q9Y243+P31749); assay: Inhibition of Akt phosphorylation in human OPM-2/BTZ cells after 48 hrs at 0.3 to 2 micromol/L for 48 hrs by Western blot analysis; assay type: cell-based; conditions: dose 0.3-2 µmol/L
Sequence of Serine/threonine-protein kinase AKT (Homo sapiens) (P31749 whole entry, looked up): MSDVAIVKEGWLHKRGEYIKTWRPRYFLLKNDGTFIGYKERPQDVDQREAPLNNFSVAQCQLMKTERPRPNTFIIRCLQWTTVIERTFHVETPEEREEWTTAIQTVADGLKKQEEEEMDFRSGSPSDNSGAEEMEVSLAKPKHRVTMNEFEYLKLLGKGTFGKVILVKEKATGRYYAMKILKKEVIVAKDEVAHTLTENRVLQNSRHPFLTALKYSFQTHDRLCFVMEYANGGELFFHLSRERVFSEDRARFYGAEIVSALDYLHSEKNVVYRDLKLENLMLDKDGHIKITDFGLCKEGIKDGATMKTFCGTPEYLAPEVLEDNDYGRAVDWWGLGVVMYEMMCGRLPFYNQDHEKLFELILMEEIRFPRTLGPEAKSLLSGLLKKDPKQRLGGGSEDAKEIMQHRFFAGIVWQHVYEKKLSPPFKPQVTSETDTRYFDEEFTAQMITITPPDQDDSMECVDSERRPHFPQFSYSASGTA
Sequence of Serine/threonine-protein kinase AKT (Homo sapiens) (P31751 whole entry, looked up): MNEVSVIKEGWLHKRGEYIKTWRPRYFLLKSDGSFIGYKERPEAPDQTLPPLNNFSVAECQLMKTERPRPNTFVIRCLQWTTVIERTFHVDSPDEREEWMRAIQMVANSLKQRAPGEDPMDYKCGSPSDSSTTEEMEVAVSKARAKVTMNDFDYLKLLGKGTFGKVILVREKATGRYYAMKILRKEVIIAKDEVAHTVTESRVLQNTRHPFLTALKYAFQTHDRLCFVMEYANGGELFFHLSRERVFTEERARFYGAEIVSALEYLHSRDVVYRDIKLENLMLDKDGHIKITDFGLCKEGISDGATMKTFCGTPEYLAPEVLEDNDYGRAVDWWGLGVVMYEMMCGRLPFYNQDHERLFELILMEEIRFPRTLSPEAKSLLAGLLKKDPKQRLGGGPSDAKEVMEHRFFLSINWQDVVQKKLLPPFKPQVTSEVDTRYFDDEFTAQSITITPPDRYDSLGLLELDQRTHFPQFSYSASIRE
Sequence of Serine/threonine-protein kinase AKT (Homo sapiens) (Q9Y243 whole entry, looked up): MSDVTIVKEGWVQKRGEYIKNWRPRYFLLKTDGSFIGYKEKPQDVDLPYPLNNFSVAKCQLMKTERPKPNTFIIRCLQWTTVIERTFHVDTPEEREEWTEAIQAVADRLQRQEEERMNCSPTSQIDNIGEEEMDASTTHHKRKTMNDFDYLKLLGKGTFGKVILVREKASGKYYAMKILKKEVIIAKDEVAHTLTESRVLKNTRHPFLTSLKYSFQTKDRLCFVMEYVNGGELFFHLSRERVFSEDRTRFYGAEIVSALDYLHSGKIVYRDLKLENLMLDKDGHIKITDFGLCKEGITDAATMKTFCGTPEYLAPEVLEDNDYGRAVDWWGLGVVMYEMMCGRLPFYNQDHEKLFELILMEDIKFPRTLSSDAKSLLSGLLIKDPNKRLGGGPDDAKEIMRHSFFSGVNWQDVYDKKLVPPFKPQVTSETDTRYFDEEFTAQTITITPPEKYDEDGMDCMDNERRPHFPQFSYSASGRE

NCI-H929 [25] = assay: Upregulation of FOXO4 […] expression in human NCI-H929 cells assessed as enhanced nuclear accumulation at 1 micromol/L after 24 hrs by immunofluorescence staining; assay type: functional, cell-based; conditions: dose 1.0 µmol/L

For `C[C@]1(O)C[C@@](N)(c2ccc(-c3nc4n(c3-c3ccccc3)COc3ccncc3-4)cc2)C1` [PIFUSERTIB], which Activity (NCI-H929 [1]) is on record?
Its Activity is “Active”.

What about the CI (MM1.S [2]) of the same compound?
The CI was 0.751.

And the Activity (NCI-H929 [3])?
The Activity was “Active”.

And the Activity (MM1.S [4])?
Its Activity is 40.7%.

What about the Activity (OPM-2/BTZ [5]) of the same compound?
The Activity was “Active”.

And the CI (OPM-2 [6])?
Its CI is 2.465.

What about the CI (OPM-2/BTZ [7]) of the same compound?
Its CI is 0.967.

And the Activity (MM1.S [8])?
The Activity was “Active”.

And the Activity (MM1.S [9])?
Its Activity is “Active”.

What about the Activity (OPM-2/BTZ [10]) of the same compound?
The Activity was “Active”.

What about the Activity (MM1.S [11]) of the same compound?
The Activity was “Active”.

What about the CI (NCI-H929 [12]) of the same compound?
Its CI is 1.046.

And the Activity (MM1.S [13])?
The Activity was “Active”.

What about the Activity (MM1.S [14]) of the same compound?
The Activity was 85.7%.

And the Activity (NCI-H929 [15])?
Its Activity is 16.1%.

And the Activity (NCI-H929 [16])?
Its Activity is 4.49%.

What about the Activity (MM1.S [17]) of the same compound?
The Activity was “Active”.

And the Activity (MM1.S [18])?
Its Activity is “Active”.

And the Activity (OPM-2/BTZ [19])?
The Activity was “Active”.

What about the CI (OPM-2 [20]) of the same compound?
Its CI is 11.425.

And the Activity (NCI-H929 [21])?
The Activity was 11.3%.

And the Activity (NCI-H929 [22])?
Its Activity is “Active”.

What about the Activity (MM1.S [23]) of the same compound?
Its Activity is “Active”.

What about the inhibition [24] of the same compound?
Its inhibition is “Active”.

And the Activity (NCI-H929 [25])?
The Activity was “Active”.
